Experimental findings from ChEMBL document CHEMBL4422632, “Design of Novel Inhibitors of Human Thymidine Phosphorylase: Synthesis, Enzyme Inhibition, in Vitro Toxicity, and Impact on Human Glioblastoma Cancer” (J Med Chem, 2019) are described below.

Calls of active or inactive are those of the source. The rule behind the calls is not given here. Some results are limits rather than exact numbers.

Series [1] in a line: Cytotoxicity against African green monkey Vero cells assessed as cell viability at 50 uM after 72 hrs by neutral red uptake-based assay relative to control. The note with it: chlorocebus sabaeus, read-out: Activity. An outline of the steps: (§1)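 Cells grown in DMEM with 10% FBS at 37 °C, 5% CO₂; seeded 2 x 10³ cells/well, adhered 24 h, then exposed 72 h. MTT: 1 mg/mL for 3 h, formazan in DMSO, absorbance 595 nm. NRU: neutral red 25 µg/mL in serum-free medium for 3 h, desorbed in ethanol:acetic acid:water. Viability as % of untreated control; mean ± SEM of three to five independent experiments in triplicate.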

The nature of series [2]: Cytotoxicity against African green monkey Vero cells assessed as cell viability at 100 uM after 72 hrs by MTT assay relative to control. The series is classed as cell-based. Particulars: chlorocebus sabaeus, read-out: Activity. Put shortly: as §1
Series [3] can be described thus: Half life in human liver S9 fraction at 2 uM up to 30 mins in presence of NADPH by HPLC-MS/MS analysis. The format is ADME, subcellular.
The test system of series [4] is U-87 MG. Briefly: Antitumor activity against human U87MG cells xenografted in BALB/c nude mouse assessed as tumor growth inhibition 50 mg/kg/day, ip administered for 14 days. The format is functional, organism-based. Particulars: U-87MG ATCC. Put shortly: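 5 x 10⁵ U-87 MG cells implanted subcutaneously in right flank of male BALB/c nude mice; at about 50 mm³, randomized to saline or ip 50 mg/kg/day, with temozolomide 50 mg/kg/day in the combination arm, for 14 days. Relative tumor volume = volume on day / day 0; TGI on day 14 = [1 − RTV treated/RTV control] x 100. Two-way ANOVA with Bonferroni.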

The test system of series [5] is U-87 MG. Nature of the series: Anti-angiogenic activity in tumor of human U87MG cells xenografted in nude BALB/c mouse assessed as reduction in number of blood vessels at 50 mg/kg, ip administered for 14 days by hematoxylin and eosin-staining based light microscopy co-treated with temozolamide. The series is classed as functional, organism-based. Particulars: U-87MG ATCC. An outline of the steps:
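U-87 MG flank xenografts (5 x 10⁵ cells) in male nude mice; ip treatment daily from about 50 mm³ for 14 days, with temozolomide at 50 mg/kg/day in the co-treatment arm. Vessel density counted on HE-stained 3 µm sections by hot-spot method, mean of four fields per tumor at x200, avoiding gross haemorrhage. One-way ANOVA/Dunnett.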

Series [6] is described as follows: Cytotoxicity against human HepG2 cells assessed as cell viability at 100 uM after 72 hrs by neutral red uptake-based assay relative to control. Particulars: read-out: Activity. An outline of the steps:
as §1

A short description of series [7]: Cytotoxicity against African green monkey Vero cells assessed as cell viability at 1000 uM after 72 hrs by neutral red uptake-based assay relative to control. The note with it: chlorocebus sabaeus, read-out: Activity. An outline of the steps: as §1
The nature of series [8]: Cytotoxicity against African green monkey Vero cells assessed as cell viability at 1000 uM after 72 hrs by MTT assay relative to control. The series is classed as cell-based. The note with it: chlorocebus sabaeus, read-out: Activity. Put shortly: as §1
A short description of series [9]: Cmax in CF1 mouse at 50 mg/kg, ip by non-compartmental analysis. The format is ADME, organism-based. Also on record: dose 50 mg/kg, route intraperitoneal. The note with it: in vivo. Put shortly: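 Male CF1 mice received a single ip injection of 50 mg/kg in 0.9% saline; 3 animals per time point, killed 0.03, 0.08, 0.25, 0.5, 1 and 2 h after dosing; blood collected in heparin tubes.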

Series [10] can be described thus: Cytotoxicity against mouse RAW264.7 cells assessed as cell viability at 250 uM after 72 hrs by MTT assay relative to control. The format is cell-based. The note with it: read-out: Activity. Put shortly: (§2)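 Cells kept in DMEM with 10% heat-inactivated FBS, 1% penicillin-streptomycin and 0.1% fungizone at 37 °C, 5% CO₂. U-87 MG seeded at 2 x 10^3 cells/well, RAW 264.7 at 5 x 10^2, adhered 24 h, then exposed 72 h. MTT: 1 mg/mL for 3 h, formazan in DMSO, A595. NRU: 25 μg/mL dye, 3 h, ethanol:acetic acid:water desorb. Untreated wells = 100%; three to five independent experiments in triplicate.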

The nature of series [11]: Cytotoxicity against human HepG2 cells assessed as cell viability at 1000 uM after 72 hrs by MTT assay relative to control. The format is cell-based. The note with it: read-out: Activity. An outline of the steps: as §1
The target in the next series is T1, Cytochrome P450 1A2 (Homo sapiens, UniProt P05177).
T1 sequence (P05177 whole entry): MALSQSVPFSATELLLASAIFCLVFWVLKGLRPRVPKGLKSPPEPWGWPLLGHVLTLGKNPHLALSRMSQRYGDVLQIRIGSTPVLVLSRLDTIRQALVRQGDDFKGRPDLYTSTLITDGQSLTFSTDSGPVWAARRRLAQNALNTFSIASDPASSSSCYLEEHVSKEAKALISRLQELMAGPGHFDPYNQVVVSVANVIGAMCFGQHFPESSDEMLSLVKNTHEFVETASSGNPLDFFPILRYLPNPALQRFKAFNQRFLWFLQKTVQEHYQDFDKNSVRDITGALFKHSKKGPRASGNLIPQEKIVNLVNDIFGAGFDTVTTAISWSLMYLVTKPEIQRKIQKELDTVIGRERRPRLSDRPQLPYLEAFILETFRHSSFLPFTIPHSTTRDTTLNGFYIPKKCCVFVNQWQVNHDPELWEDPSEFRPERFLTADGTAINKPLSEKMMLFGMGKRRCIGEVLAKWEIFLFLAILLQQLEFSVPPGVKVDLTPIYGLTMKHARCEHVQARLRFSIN
Nature of the series: Inhibition of CYP1A2 in human liver microsomes by HPLC-MS/MS analysis. The format is ADME.

The next series has as its system HepG2. Nature of the series: Genotoxicity in human HepG2 cells assessed as induction of DNA-strand breaks at 1000 uM after 24 hrs by alkaline comet assay. The series is classed as toxicity, cell-based. The note with it: hepg2, 24 h. Put shortly:
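HepG2 seeded at 5 x 10^4 cells/well for 24 h, then exposed 24 h at 250, 500 and 1,000 μM. Alkaline comet assay: lysis 24 h, unwinding in 300 mM NaOH/1 mM EDTA (pH > 13) at 4 °C for 20 min, electrophoresis 20 min at 25 V, silver staining. MMS 100 µM as positive control. 100 cells scored 0–4 for a damage index of 0–400. Mean ± SEM of three experiments.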

Series [12] relates to U-87 MG. Briefly: Anti-angiogenic activity in tumor of human U87MG cells xenografted in nude BALB/c mouse assessed as reduction in CD31 staining at 50 mg/kg, ip administered for 14 days by immunohistochemistry. The format is functional, organism-based. The note with it: U-87MG ATCC. An outline of the steps:
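Male nude mice bearing subcutaneous right-flank xenografts of 5 x 10⁵ U-87 MG cells; dosing began at about 50 mm³ tumors, ip daily for 14 days. Tumors formalin-fixed, paraffin sections 3 µm; citrate pH 6 antigen retrieval at 95-98 °C; primary antibody overnight at 4 °C, HRP secondary, DAB. Positive area quantified by optical density at x200, 4 images per tumor; mean ± SEM, one-way ANOVA with Dunnett.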

A short description of series [13]: Cytotoxicity against human U87MG cells assessed as cell viability at 50 uM after 72 hrs by neutral red uptake-based assay relative to control. Also on record: species or system U-87MG ATCC. Particulars: read-out: Activity. Put shortly: as §2
Series [14] is described as follows: MRT in CF1 mouse at 50 mg/kg, ip by non-compartmental analysis. The format is ADME, organism-based. Particulars: in vivo.
A short description of series [15]: Cytotoxicity against African green monkey Vero cells assessed as cell viability at 25 uM after 72 hrs by neutral red uptake-based assay relative to control. The note with it: chlorocebus sabaeus, read-out: Activity. Put shortly:
as §1

A short description of series [16]: Cytotoxicity against human U87MG cells assessed as cell viability at 100 uM after 72 hrs by MTT assay relative to control. The series is classed as cell-based, U-87MG ATCC. Particulars: read-out: Activity. Put shortly:
as §1

Series [17] is described as follows: Cytotoxicity against human HepG2 cells assessed as cell viability at 50 uM after 72 hrs by MTT assay relative to control. The series is classed as cell-based. The note with it: read-out: Activity. An outline of the steps:
as §1

Consider `O=c1[nH]c(CNC(CO)CO)c(I)c(=O)[nH]1`, for which the viability at 72 h, 50 µM in series [1] was 112%; in series [13] it was 101%; in [17] it was 100%. Further, the viability at 72 h, 100 µM in series [2] was found to be 96%; in series [6], 102%; in series [16] it was 96%. The half-life at 2 µM in series [3] came to 28.1 min. Further, the TGI entry in the series on U-87 MG [4] is “Active”. The outcome with U-87 MG [5] and in the series on U-87 MG [12] was Active. Besides, the viability at 72 h, 1000 µM turned out to be 72% in series [7], 75% in [8] and 82% in series [11]. In series [9], this compound displayed a Cmax of 34800 ng/mL. The viability at 72 h, 250 µM in [10] stood at 95%. Besides, at Cytochrome P450 1A2, the IC50 was above 100 µM. The Activity result in the series with HepG2 is “Non-Toxic”. In series [14], the MRT is 24 min. Also, the viability at 72 h, 25 µM in series [15] was 108%.
